Test results as given in PMC2854813 (Advanced synthesis & catalysis, 2009).
Like-named read-outs stand apart in the source and are kept apart here. Each block holds one molecule with its values, some of them ahead of it.

Assays:
[1] = molecular target: T1, PETNR (Enterobacter cloacae, UniProt P71278); assay: Substrate screen of PETNR by spectrophotometric assays or GC analysis; type: biochemical, Enterobacter cloacae st. PB2
T1 sequence (P71278 1-365): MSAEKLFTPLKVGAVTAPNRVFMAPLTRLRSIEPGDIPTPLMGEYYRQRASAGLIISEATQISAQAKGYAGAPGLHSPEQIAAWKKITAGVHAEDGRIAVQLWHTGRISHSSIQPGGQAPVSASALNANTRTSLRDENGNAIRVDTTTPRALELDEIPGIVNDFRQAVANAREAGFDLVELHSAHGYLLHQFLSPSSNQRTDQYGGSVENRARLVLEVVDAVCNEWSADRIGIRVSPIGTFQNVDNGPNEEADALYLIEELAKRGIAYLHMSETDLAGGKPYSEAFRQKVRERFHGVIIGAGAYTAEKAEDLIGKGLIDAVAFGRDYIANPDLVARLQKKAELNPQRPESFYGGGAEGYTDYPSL

[2] = molecular target: T1, PETNR; assay: Enzyme concentration dependence of the reduction of ketoisophorone by PETNR; type: biochemical, Enterobacter cloacae st. PB2; conditions: 2 h, pH 7.0, 3a 5 mM, NADPH 6 mM
Outline: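 Ketoisophorone (5 mM) and NADPH (6 mM) with varied PETNR in 50 mM phosphate pH 7.0, shaken at 130 rpm at 30 °C for 2 h. Extraction was into ethyl acetate containing internal standard. Conversion was by GC (DB-Wax) and ee by GC on a Chirasil-DEX-CB column.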

[3] = molecular target: T1, PETNR; assay: Time course of ketoisophorone reduction and product racemisation, PETNR 0.02 μM; type: biochemical, Enterobacter cloacae st. PB2
Outline: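 Racemisation time course of ketoisophorone reduction at pH 7.0 over 24 h; substrate added in DMF (2% final). Controls at 8 h either removed enzyme by 10 kDa spin filtration (5000 rpm, 5 min) or added the PETNR inhibitor 1,4,5,6-tetrahydroNADPH (1.2 mg), then incubated to 24 h total. Conversion by GC (DB-Wax); ee by GC (Chirasil-DEX-CB).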

[4] = molecular target: T1, PETNR; assay: Steady-state kinetics of PETNR with α,β-unsaturated activated alkenes; type: biochemical, Enterobacter cloacae st. PB2; conditions: for Km / kcat: apparent, 5% ethanol
[5] = molecular target: T1, PETNR; assay: Time effect on optical purity of levodione at PETNR 2 μM; type: biochemical, Enterobacter cloacae st. PB2; conditions: Supporting Information Table S1
[6] = molecular target: T1, PETNR; assay: Aerobic versus anaerobic steady-state reaction rate of PETNR; type: biochemical, Enterobacter cloacae st. PB2; conditions: aerobic compared to anaerobic assays
Outline: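 NADPH oxidation was followed at 340 nm (365 nm for substrates absorbing at 340 nm) for 2 min at 25 °C. Anaerobic runs used a glove box (<5 ppm O2) with deoxygenated enzyme; aerobic runs were done outside it.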

[7] = molecular target: T1, PETNR; conditions: cited from earlier work
[8] = anaerobic, pH 7.0, 25 °C, NADPH 100 μM

Structure (SMILES): O=C(O)/C=C/c1ccccc1 [trans-cinnamic acid]
activity of PETNR towards the substrate (in words) [1]: did not reduce

Structure (SMILES): BrC1C=CCCC1 (stereo not drawn) [3-bromocyclohexene]
activity of PETNR towards the substrate (in words) [1]: no activity

Structure (SMILES): C[C@@H]1CC(=O)CC(C)(C)C1=O [(R)-3b, (R)-Levodione]
rate of racemisation [5]: 3 % ee/h
decline in enantiopurity with time (rate of racemisation) ([3]; PETNR 0.02 μM, pH 7.0, 30 °C, aqueous, non-enzymatic): approximately 3 % ee/h

Structure (SMILES): BrC=Cc1ccccc1 [β-bromostyrene]
activity of PETNR towards the substrate (in words) [1]: no activity

Structure (SMILES): COC(=O)/C=C/c1ccccc1 [methyl trans-cinnamate]
activity of PETNR towards the substrate (in words) [1]: did not reduce

Structure (SMILES): COC(=O)C1=CCCCC1 [methyl cyclohexenecarboxylate, methyl 1-cyclohexene-1-carboxylate]
activity of PETNR towards the substrate (in words) [1]: did not reduce

Structure (SMILES): C/C=C/C#N [crotonitrile]
activity of PETNR towards the substrate (in words) [1]: no activity

Structure (SMILES): O=C1C=C(c2ccccc2)CCC1 [3-phenylcyclohexene-1-one]
activity of PETNR towards the substrate (in words) [1]: inactive

Structure (SMILES): N#CC1=CCCCC1 [cyclohexene-1-carbonitrile]
activity of PETNR towards the substrate (in words) [1]: no activity

Structure (SMILES): NC(=O)C1=CN([C@@H]2O[C@H](COP(=O)(O)OP(=O)(O)OC[C@H]3O[C@@H](n4cnc5c(N)ncnc54)[C@H](OP(=O)(O)O)[C@@H]3O)[C@@H](O)[C@H]2O)CCC1 [NADPH4, 1,4,5,6-tetrahydroNADPH]
inhibition of PETNR activity (in words) [7]: excellent inhibitor

Structure (SMILES): O=C(O)/C=C(\C(=O)O)c1ccccc1 [3-phenylmaleic acid]
activity of PETNR towards the substrate (in words) [1]: did not reduce

Structure (SMILES): N#C/C=C/c1ccccc1 [trans-cinnamonitrile]
activity of PETNR towards the substrate (in words) [1]: no activity

Structure (SMILES): NC(=O)/C=C/c1ccccc1 [trans-cinnamide]
activity of PETNR towards the substrate (in words) [1]: did not reduce

Structure (SMILES): O=C(O)C1=CCCCC1 [1-cyclohexene-1-carboxylic acids, 1-cyclohexene-1-carboxylic acid]
activity of PETNR towards the substrate (in words) [1]: did not reduce

The remaining lines, values ahead:

Conv. [%] ([2]; enzyme 0.002 μM): 2%
Conv. [%] ([2]; enzyme 0.02 μM): 37%
Conv. [%] ([2]; enzyme 0.2 μM): >99%
Conv. [%] ([2]; enzyme 2 μM): >99%
Conv. [%] ([3]; 0.5 h, PETNR 0.02 μM, pH 7.0): 14%
Conv. [%] ([3]; 1 h, PETNR 0.02 μM, pH 7.0): 27%
Conv. [%] ([3]; 1.5 h, PETNR 0.02 μM, pH 7.0): 37%
Conv. [%] ([3]; 3 h, PETNR 0.02 μM, pH 7.0): 53%
Conv. [%] ([3]; 4 h, PETNR 0.02 μM, pH 7.0): 69%
Conv. [%] ([3]; 6 h, PETNR 0.02 μM, pH 7.0): 85%
Conv. [%] ([3]; 8 h, PETNR 0.02 μM, pH 7.0): 94%
Conv. [%] ([3]; 12 h, PETNR 0.02 μM, pH 7.0): 98%
Conv. [%] ([3]; 22 h, PETNR 0.02 μM, pH 7.0): >99%
Conv. [%] ([3]; 24 h, PETNR 0.02 μM, pH 7.0): >99%
Conv. [%] ([3]; 24 h, PETNR inhibitor NADPH4 (1.2 mg) added after 8 h): 99%
Conv. [%] ([3]; 24 h, filtered (10 K filter) after 8 h to remove all enzyme content): 99%
Km [4, 8]: 13.7 ± 0.5 µM
kcat [4, 8]: 5.52 ± 0.10 s⁻¹
Structure (SMILES): CC1=CC(=O)CC(C)(C)C1=O [3a, ketoisophorone]

activity of PETNR towards the substrate (in words) [1]: significant reduction in enzyme activity
Structure (SMILES): CC1=CC(=O)CC1 [16a, 3-methylcyclopentenone]

Ki [4]: 23.3 ± 1.7 mM
reduction in the overall steady-state reaction rate [6]: 18%
Structure (SMILES): O=C1C=CCCC1 [4a, 2-cyclohexenone]

activity of PETNR towards the substrate (in words) [1]: significant reduction in enzyme activity
Structure (SMILES): CC1=CC(=O)CCC1 [15a, 3-methylcyclohexenone]

Km [4, 8]: 102 ± 10.5 µM
kcat [4, 8]: 6.23 ± 0.33 s⁻¹
Ki ([4]; substrate inhibition, anaerobic, pH 7.0, 25 °C, NADPH 100 μM): 1.93 ± 0.46 mM
reduction in the overall steady-state reaction rate [6]: 48%
Structure (SMILES): CCC=C(C)C=O [10a, 2-methylpentenal]

Ki [4]: 3.2 ± 0.7 mM
Structure (SMILES): CC1=CC(=O)NC1=O [2a, 2-Methylmaleimide]
